Reference: ChEMBL document CHEMBL1221342, “Synthesis and in vitro antitumor activity of new 4,5-dihydropyrazole derivatives” (Bioorg Med Chem, 2010)

Test system: NCI-H460
Assay: Cytotoxicity against human NCI-H460 cells after 72 hrs by SRB assay
Assay type: functional, cell-based
Details: NCI-H460, 72 h
How it was run: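 NCI-H460 (ATCC) cells seeded in 96-well plates in growth medium. Scalar drug concentrations added 24 h after plating, then 72 h exposure. Surviving cells stained with sulforhodamine B, OD read at 570 nm. IC50 (50% growth inhibition) fitted from dose–response curves. Mean ± SE of at least three independent experiments.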

Compound | IC50 [µM]
COc1ccc(C2CC(c3cc(OC)c(OC)c(OC)c3)=NN2C(C)=O)cc1 (centres undefined) | > 20
COc1cc(C2CC(c3cccc(O)c3)=NN2)cc(OC)c1OC (centres undefined) | > 20
COc1ccc(C2=NN(C(C)=O)C(c3cc(OC)c(OC)c(OC)c3)C2)cc1 (centres undefined) | > 20
COc1cccc(C2=NNC(c3cc(OC)c(OC)c(OC)c3)C2)c1 (centres undefined) | > 20
COc1cc(C2CC(c3ccc(Cl)cc3)=NN2C(C)=O)cc(OC)c1OC (centres undefined) | 11.9
COc1cc(C2CC(c3ccc(F)cc3)=NN2C(C)=O)cc(OC)c1OC (centres undefined) | 12
COc1cc(C2CC(c3ccc(SC)cc3)=NN2)cc(OC)c1OC (centres undefined) | > 20
COc1cc(C2CC(c3ccc(N(C)C)cc3)=NN2)cc(OC)c1OC (centres undefined) | > 20
COc1cc(C2CC(c3ccc(C)cc3)=NN2C(=O)COC(C)=O)cc(OC)c1OC (centres undefined) | 3.3
COc1cc(C2=NN(C(C)=O)C(c3ccc(N(C)C)cc3)C2)cc(OC)c1OC (centres undefined) | > 20
COc1cc(C2CC(c3ccc(Br)cc3)=NN2C(C)=O)cc(OC)c1OC (centres undefined) | 6
COc1cc(C2CC(c3ccc(SC)cc3)=NN2C(C)=O)cc(OC)c1OC (centres undefined) | 8
COc1cc(C2=NN(C(=O)COC(C)=O)C(c3cc(OC)c(OC)c(OC)c3)C2)ccc1O (centres undefined) | 4.5
COc1cc(C2=NNC(c3cccc(O)c3)C2)cc(OC)c1OC (centres undefined) | > 20
COc1cc(C2CC(c3cccc(Br)c3)=NN2C(=O)COC(C)=O)cc(OC)c1OC (centres undefined) | > 20
COc1cc(C2CC(c3ccc(N(C)C)cc3)=NN2C(=O)CO)cc(OC)c1OC (centres undefined) | 1.3
COc1cc(C2=NN(C(=O)CO)C(c3cc(OC)c(OC)c(OC)c3)C2)ccc1O (centres undefined) | 1.85
COc1cccc(C2=NN(C(C)=O)C(c3cc(OC)c(OC)c(OC)c3)C2)c1 (centres undefined) | > 20
CCN(CC)c1ccc(C2=NN(C(=O)CO)C(c3cc(OC)c(OC)c(OC)c3)C2)cc1 (centres undefined) | 0.95

Compound | IC50 [µM]
COc1cccc(C2CC(c3cc(OC)c(OC)c(OC)c3)=NN2)c1 (centres undefined) | 11.6
COc1cccc(C2CC(c3cc(OC)c(OC)c(OC)c3)=NN2C(C)=O)c1 (centres undefined) | > 20
COc1cc(C2CC(c3ccc(C)cc3)=NN2C(=O)CO)cc(OC)c1OC (centres undefined) | 0.69
COc1cc(C2CC(c3ccc(F)cc3)=NN2)cc(OC)c1OC (centres undefined) | > 20
COc1cc(C2CC(c3ccc(N(C)C)cc3)=NN2C(=O)COC(C)=O)cc(OC)c1OC (centres undefined) | > 20
COc1cc(C2CC(c3cccc(Br)c3)=NN2)cc(OC)c1OC (centres undefined) | > 20
COc1cc(C2CC(c3cccc(Br)c3)=NN2C(=O)CO)cc(OC)c1OC (centres undefined) | 1.1
COc1cc(C2=NNC(c3cc(OC)c(OC)c(OC)c3)C2)ccc1O (centres undefined) | > 20
COc1cc(C2CC(c3ccc(C)cc3)=NN2C(C)=O)cc(OC)c1OC (centres undefined) | 1.3
CCN(CC)c1ccc(C2=NN(C(=O)COC(C)=O)C(c3cc(OC)c(OC)c(OC)c3)C2)cc1 (centres undefined) | 5
COc1cc(C2CC(c3ccc(Br)cc3)=NN2)cc(OC)c1OC (centres undefined) | > 20
COc1cc(C2CC(c3cccc(N)c3)=NN2C(C)=O)cc(OC)c1OC (centres undefined) | 0.74
CCN(CC)c1ccc(C2=NNC(c3cc(OC)c(OC)c(OC)c3)C2)cc1 (centres undefined) | > 20
COc1ccc(C2=NNC(c3cc(OC)c(OC)c(OC)c3)C2)cc1 (centres undefined) | > 20
COc1cc(C2CC(c3ccc(N)cc3)=NN2C(C)=O)cc(OC)c1OC (centres undefined) | 2.6
COc1cc(C2CC(c3ccc(C)cc3)=NN2)cc(OC)c1OC (centres undefined) | > 20
CCN(CC)c1ccc(C2CC(c3cc(OC)c(OC)c(OC)c3)=NN2C(C)=O)cc1 (centres undefined) | 13.8
COc1cc(C2=NN(C(C)=O)C(c3cccc(O)c3)C2)cc(OC)c1OC (centres undefined) | > 20

Test system: not listed separately
Assay: Inhibition of tubulin polymerization
Details: not given
How it was run: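 Tubulin (3 mg/mL HTS) in G-PEM buffer plus 5% glycerol, prepared at 4 °C, incubated at 37 °C with or without compound. Polymerization followed by A340 over 60 min. Polymer taken as the AUC, with untreated control AUC set to 100%. IC50 derived by non-linear regression.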

IC50 [µM] | Compound
6.14 | CCN(CC)c1ccc(C2=NN(C(=O)CO)C(c3cc(OC)c(OC)c(OC)c3)C2)cc1 (centres undefined)
7.72 | COc1cc(C2CC(c3ccc(C)cc3)=NN2C(=O)CO)cc(OC)c1OC (centres undefined)
> 10 | COc1cc(C2CC(c3ccc(C)cc3)=NN2C(C)=O)cc(OC)c1OC (centres undefined)
> 10 | COc1cc(C2CC(c3cccc(N)c3)=NN2C(C)=O)cc(OC)c1OC (centres undefined)
> 10 | CCN(CC)c1ccc(C2=NNC(c3cc(OC)c(OC)c(OC)c3)C2)cc1 (centres undefined)
10 | COc1cc(C2CC(c3ccc(N)cc3)=NN2C(C)=O)cc(OC)c1OC (centres undefined)
> 10 | COc1cc(C2CC(c3ccc(C)cc3)=NN2)cc(OC)c1OC (centres undefined)
